Activity calls are given as the source filed them. The calls are words filed in the database; no cut-off is given here.
How the values were obtained:
[1] = tested on: Mus musculus; experiment: Antipyretic activity against LPS-induced C57BL/6 mouse model of hyperthermia assessed as 6-keto-PGF1alpha level in diencephalon at 100 mg/kg, ip measured after 40 mins by LC-MS/MS analysis relative to control; format: functional
Method in brief: (§1)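 Male C57BL/6 mice got LPS (E. coli O111:B4, 100 μg kg⁻¹ i.p.) or saline, then 3 h later the drug i.p. in Ringer's acetate vehicle. Diencephalon was taken 40 min later and homogenized in Tris/EDTA/ascorbate with 10 μM MAFP and 100 μM ibuprofen. Prostanoids were quantified by negative-ion LC-MS/MS and expressed as % of LPS + vehicle. n = 6.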

[2] = Inhibition of prostanoid synthesis in FAAH-/- mouse assessed as PGF2alpha level in diencephalon at 150 mg/kg, ip measured after 40 mins by LC-MS/MS analysis relative to control; format: functional; set-up: scale not given: the % may be the effect or the level left
Method in brief: (§2)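 In a separate set, FAAH+/+ (n = 10–11) and FAAH-/- (n = 5) mice received LPS 100 μg kg⁻¹ i.p., then paracetamol 150 mg kg⁻¹ i.p. 3 h later. Diencephalic PGE2, PGF2α, 6-keto-PGF1α and TXB2 were measured by negative-ion LC-MS/MS and expressed as % of febrile vehicle-treated animals. Values below the detection limit were set to 1/4 of that limit.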

[3] = Inhibition of prostanoid synthesis in FAAH-/- mouse assessed as TXB2 level in diencephalon at 150 mg/kg, ip measured after 40 mins by LC-MS/MS analysis relative to control; format: functional; set-up: scale not given: the % may be the effect or the level left; method in brief: as §2
[4] = Inhibition of prostanoid synthesis in FAAH-/- mouse assessed as PGE2 level in diencephalon at 150 mg/kg, ip measured after 40 mins by LC-MS/MS analysis relative to control; format: functional; set-up: scale not given: the % may be the effect or the level left; method in brief: as §2
[5] = tested on: Mus musculus; experiment: Antipyretic activity against LPS-induced C57BL/6 mouse model of hyperthermia assessed as TXB2 level in diencephalon at 100 mg/kg, ip measured after 40 mins by LC-MS/MS analysis relative to control; format: functional; method in brief: as §1
[6] = Inhibition of prostanoid synthesis in FAAH+/+ mouse assessed as TXB2 level in diencephalon at 150 mg/kg, ip measured after 40 mins by LC-MS/MS analysis relative to control; format: functional; set-up: scale not given: the % may be the effect or the level left; method in brief: as §2
[7] = tested on: Mus musculus; experiment: Antipyretic activity against LPS-induced C57BL/6 mouse model of hyperthermia assessed as PGF2alpha level in diencephalon at 100 mg/kg, ip measured after 40 mins by LC-MS/MS analysis relative to control; format: functional; method in brief: as §1
[8] = Inhibition of prostanoid synthesis in FAAH+/+ mouse assessed as 6-keto-PGF1alpha level in diencephalon at 150 mg/kg, ip measured after 40 mins by LC-MS/MS analysis relative to control; format: functional; set-up: scale not given: the % may be the effect or the level left; method in brief: as §2
[9] = tested on: Mus musculus; experiment: Antipyretic activity against LPS-induced C57BL/6 mouse model of hyperthermia assessed as reduction in body temperature at 100 mg/kg, ip measured after 75 mins; format: functional, organism-based
Method in brief: (§3)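 Male C57BL/6 mice carried telemetry and recovered ≥1 week before use, housed at 29 °C ambient (near-thermoneutral). LPS 100 μg kg⁻¹ i.p. or saline was given, then drug or Ringer's acetate vehicle i.p. 3 h later. Core temperature was recorded continuously and analysed at the nadir time point. n = 4–9 per group.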

[10] = Inhibition of prostanoid synthesis in FAAH+/+ mouse assessed as PGE2 level in diencephalon at 150 mg/kg, ip measured after 40 mins by LC-MS/MS analysis relative to control; format: functional; set-up: scale not given: the % may be the effect or the level left; method in brief: as §2
[11] = Inhibition of prostanoid synthesis in FAAH+/+ mouse assessed as PGF2alpha level in diencephalon at 150 mg/kg, ip measured after 40 mins by LC-MS/MS analysis relative to control; format: functional; set-up: scale not given: the % may be the effect or the level left; method in brief: as §2
[12] = Hepatotoxicity in C57BL/6 mouse assessed as centrilobular necrosis at 300 mg/kg, ip measured after 12 hrs by H and E staining based microscopic analysis; format: toxicity, organism-based; conditions: in vivo
Method in brief: (§4)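 Male C57BL/6 mice (8 weeks) were fasted 12–16 h, then given 300 mg kg⁻¹ i.p. in saline. At 12 h, blood was taken for serum ALT/AST (automated analyser). The left medial liver lobe was fixed in 4% formaldehyde, cryosectioned at 10 μm and stained with H&E. The ALT/AST ratio was tested against 1. Mean ± SEM, n = 6–7.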

[13] = Inhibition of prostanoid synthesis in FAAH-/- mouse assessed as 6-keto-PGF1alpha level in diencephalon at 150 mg/kg, ip measured after 40 mins by LC-MS/MS analysis relative to control; format: functional; set-up: scale not given: the % may be the effect or the level left; method in brief: as §2
[14] = tested on: Mus musculus; experiment: Antipyretic activity against LPS-induced C57BL/6 mouse model of hyperthermia assessed as PGE2 level in diencephalon at 100 mg/kg, ip measured after 40 mins by LC-MS/MS analysis relative to control; format: functional; method in brief: as §1
[15] = Hepatotoxicity in C57BL/6 mouse assessed as change in ALT level at 300 mg/kg, ip measured after 12 hrs; format: toxicity, organism-based; conditions: in vivo; method in brief: as §4
[16] = tested on: Mus musculus; experiment: Antipyretic activity against LPS-induced C57BL/6 mouse model of hyperthermia assessed as 6-keto-PGF1alpha level in diencephalon at 30 mg/kg, ip measured after 40 mins by LC-MS/MS analysis relative to control; format: functional; method in brief: as §1
[17] = Prodrug conversion in FAAH-/- mouse brain assessed as N-arachidonoyl conjugate level per g protein at 100 mg/kg, ip measured after 20 mins by LC-MS/MS analysis; format: ADME, organism-based; set-up: unit: pmol/g protein; conditions: in vivo
Method in brief: (§5)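 FAAH+/+ and FAAH-/- mice (both sexes) received the primary amine i.p. in saline (sometimes with 5% DMSO). Brains were collected 20 min later, frozen, and homogenized in Tris/EDTA/ascorbate with 10 μM MAFP. N-arachidonoyl conjugates were quantified by positive-ion LC-MS/MS and normalized to protein.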

[18] = Prodrug conversion in FAAH+/+ mouse brain assessed as N-arachidonoyl conjugate level per g protein at 100 mg/kg, ip measured after 20 mins by LC-MS/MS analysis; format: ADME, organism-based; set-up: unit: pmol/g protein; conditions: in vivo; method in brief: as §5
[19] = tested on: Mus musculus; experiment: Antipyretic activity against LPS-induced C57BL/6 mouse model of hyperthermia assessed as PGF2alpha level in diencephalon at 30 mg/kg, ip measured after 40 mins by LC-MS/MS analysis relative to control; format: functional; method in brief: as §1
[20] = tested on: Mus musculus; experiment: Hepatotoxicity in C57BL/6 mouse assessed as change in ALT/AST ratio at 300 mg/kg, ip measured after 12 hrs; format: functional; method in brief: as §4
[21] = Prodrug conversion in FAAH-/- mouse brain assessed as N-arachidonoyl conjugate level per g protein at 0.1 mM measured after 20 mins by LC-MS/MS analysis; format: ADME, tissue-based; conditions: in vitro, 100 µM
Method in brief: (§6)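 Brains from FAAH+/+ or FAAH-/- mice were homogenized in ice-cold 10 mM Tris with 1 mM EDTA and 0.3 mM ascorbic acid. Aliquots were incubated with 0.1 mM primary amine for 20 min at 37 °C with stirring. Reactions were stopped with cold acetone containing AM404-d4 internal standard, and conjugates were measured by LC-MS/MS. n = 5–7.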

[22] = tested on: Mus musculus; experiment: Antipyretic activity against LPS-induced C57BL/6 mouse model of hyperthermia assessed as TXB2 level in diencephalon at 30 mg/kg, ip measured after 40 mins by LC-MS/MS analysis relative to control; format: functional; method in brief: as §1
[23] = target: T1, Fatty-acid amide hydrolase 1 (Mus musculus, UniProt O08914); experiment: Substrate activity at FAAH in FAAH+/+ mouse brain assessed as N-arachidonoyl conjugate level per g protein at 0.1 mM measured after 20 mins by LC-MS/MS analysis; format: ADME, tissue-based; conditions: 100 µM; method in brief: as §6
T1 sequence (O08914 whole entry): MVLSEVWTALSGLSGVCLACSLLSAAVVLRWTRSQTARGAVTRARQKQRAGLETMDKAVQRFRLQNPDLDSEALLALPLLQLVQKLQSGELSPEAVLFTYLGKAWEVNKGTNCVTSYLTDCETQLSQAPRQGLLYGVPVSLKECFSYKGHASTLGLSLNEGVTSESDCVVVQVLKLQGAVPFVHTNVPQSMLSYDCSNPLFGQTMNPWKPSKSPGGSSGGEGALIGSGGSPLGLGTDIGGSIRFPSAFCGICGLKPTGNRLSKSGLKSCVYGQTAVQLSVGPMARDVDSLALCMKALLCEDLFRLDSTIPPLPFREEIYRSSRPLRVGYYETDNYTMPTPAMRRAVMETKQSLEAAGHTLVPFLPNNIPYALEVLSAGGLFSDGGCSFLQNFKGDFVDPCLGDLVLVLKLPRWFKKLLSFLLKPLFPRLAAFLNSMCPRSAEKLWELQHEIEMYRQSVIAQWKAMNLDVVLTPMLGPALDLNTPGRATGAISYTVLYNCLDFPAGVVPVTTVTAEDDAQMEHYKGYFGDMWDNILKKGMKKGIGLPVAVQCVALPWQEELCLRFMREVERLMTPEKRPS

[24] = tested on: Mus musculus; experiment: Antipyretic activity against LPS-induced C57BL/6 mouse model of hyperthermia assessed as reduction in body temperature at 30 mg/kg, ip measured after 75 mins; format: functional, organism-based; method in brief: as §3
[25] = tested on: Mus musculus; experiment: Antipyretic activity against LPS-induced C57BL/6 mouse model of hyperthermia assessed as PGE2 level in diencephalon at 30 mg/kg, ip measured after 40 mins by LC-MS/MS analysis relative to control; format: functional; method in brief: as §1

## CC(=O)Nc1ccc(O)cc1 [ACETAMINOPHEN]
[1]
  Activity: 17%
[2]
  Activity: 10%
[3]
  Activity: 18%
[4]
  Activity: 9%
[5]
  Activity: 36%
[6]
  Activity: 25%
[7]
  Activity: 18%
[8]
  Activity: 15%
[9]
  Activity: Active
[10]
  Activity: 8%
[11]
  Activity: 19%
[12]
  Activity: Toxic
[13]
  Activity: 12%
[14]
  Activity: 13%
[15]
  Activity: Toxic

## Nc1ccc(O)cc1 [4-AMINOPHENOL]
[16]
  Activity: 60%
[17]
  Drug metabolism: 24 pmol
[18]
  Drug metabolism: 1002 pmol
[19]
  Activity: 81%
[20]
  Ratio: >1
[21]
  Drug metabolism: 0.05 nmol/g
[22]
  Activity: 60%
[23]
  Drug metabolism: 8.8 nmol/g
[12]
  Activity: Non-Toxic
[24]
  Activity: inactive
[25]
  Activity: 44%
[15]
  Activity: Non-Toxic

— ChEMBL document CHEMBL4732106, “Paracetamol analogues conjugated by FAAH induce TRPV1-mediated antinociception without causing acute liver toxicity” (Eur J Med Chem, 2021)
